According to ChEMBL document CHEMBL4765370, “Design, synthesis, and biological evaluation of aryl piperazines with potential as antidiabetic agents via the stimulation of glucose uptake and inhibition of NADH:ubiquinone oxidoreductase” (Eur J Med Chem, 2020):
Converted amounts (≈) assume the structure as drawn.

Legend:
[1] = AUCinfinity in C57 Black mouse muscle at 10 mg/kg, iv; type: ADME, organism-based, Muscle tissue; design: time infinity, route intravenous, dose 10 mg/kg
Outline: (§1)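 Male C57BL/6 mice were given a single 10 mg/kg dose either intravenously or orally. The oral and IV solutions were formulated in 10% DMSO, 10% cremaphor and 80% saline. Concentrations in plasma and in the tissues collected were determined after dosing, with n = 3 per route. Values are given as mean ± SEM.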

[2] = Half life in mouse microsomes at 1 uM up to 120 mins by HPLC/MS-MS analysis; type: ADME, Microsome
[3] = Cmax in C57 Black mouse liver at 10 mg/kg, po; type: ADME, organism-based; design: route oral, dose 10 mg/kg; outline: as §1
[4] = Half life in C57 Black mouse liver at 10 mg/kg, po; type: ADME, organism-based
Outline: (§2)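 Male C57BL/6 mice (n = 3) dosed at 10 mg/kg by IV or oral (PO) route. Dosing solutions were formulated in 10% DMSO, 10% cremaphor and 80% saline. Compound levels were measured in plasma and tissues over time, and values are given as mean ± SEM.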

[5] = AUCinfinity in C57 Black mouse spleen at 10 mg/kg, iv; type: ADME, organism-based; design: time infinity, route intravenous, dose 10 mg/kg; outline: as §1
[6] = AUCall in C57 Black mouse spleen at 10 mg/kg, iv; type: ADME, organism-based; design: dose 10 mg/kg; outline: as §1
[7] = Tmax in C57 Black mouse spleen at 10 mg/kg, iv; type: ADME, organism-based; outline: as §2
[8] = AUCinfinity in C57 Black mouse spleen at 10 mg/kg, po; type: ADME, organism-based; design: time infinity, route oral, dose 10 mg/kg; outline: as §1
[9] = AUCall in C57 Black mouse spleen at 10 mg/kg, po; type: ADME, organism-based; design: dose 10 mg/kg; outline: as §1
[10] = Half life in C57 Black mouse spleen at 10 mg/kg, po; type: ADME, organism-based; outline: as §2
[11] = Volume of distribution in C57 Black mouse kidney at 10 mg/kg, iv; type: ADME, organism-based; outline: as §2
[12] = AUClast in C57 Black mouse kidney at 10 mg/kg, iv; type: ADME, organism-based; design: route intravenous, time 0 - last, dose 10 mg/kg; outline: as §1
[13] = AUCinfinity in C57 Black mouse kidney at 10 mg/kg, po; type: ADME, organism-based; design: route oral, time infinity, dose 10 mg/kg; outline: as §1
[14] = AUCall in C57 Black mouse kidney at 10 mg/kg, po; type: ADME, organism-based; design: dose 10 mg/kg; outline: as §1
[15] = AUClast in C57 Black mouse kidney at 10 mg/kg, po; type: ADME, organism-based; design: time 0 - last, route oral, dose 10 mg/kg; outline: as §1
[16] = Half life in C57 Black mouse kidney at 10 mg/kg, po; type: ADME, organism-based; outline: as §2
[17] = Inhibition of NADH:ubiquinone oxidoreductase in rat liver mitochondria incubated for 3 mins
[18] = Protein binding mouse serum at 1 uM after 60 to 120 mins by HPLC-MS/MS analysis; type: ADME, cell-free; conditions: time 60-120 min, read-out: PB (converted)
[19] = Half life in C57 Black mouse plasma at 10 mg/kg, po; type: ADME, organism-based; outline: as §2
[20] = AUClast in C57 Black mouse plasma at 10 mg/kg, po; type: ADME, organism-based; design: route oral, time 0 - last, dose 10 mg/kg; outline: as §1
[21] = Tmax in C57 Black mouse plasma at 10 mg/kg, iv; type: ADME, organism-based; outline: as §2
[22] = Clearance in C57 Black mouse plasma at 10 mg/kg, iv; type: ADME, organism-based; conditions: in vivo; outline: as §1
[23] = Cmax in C57 Black mouse brain at 10 mg/kg, po; type: ADME, organism-based; design: route oral, dose 10 mg/kg; outline: as §1
[24] = AUClast in C57 Black mouse brain at 10 mg/kg, po; type: ADME, organism-based; design: route oral, time 0 - last, dose 10 mg/kg; outline: as §1
[25] = Thermodynamic solubility of compound in PBS at 1 mg/ml after 24 hrs by LC-MS/MS analysis; type: physicochemical; conditions: read-out: Therm_solubility
Outline: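 Compound was equilibrated at 1 mg/mL and at 0.1 mg/mL in PBS containing 5% (v/v) DMSO, for 24 h at 21 °C. Samples were centrifuged at 15,000 g for 10 min and the supernatant was quantified by LC-MS/MS, n = 3.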

[26] = Volume of distribution in C57 Black mouse muscle at 10 mg/kg, iv; type: ADME, organism-based, Muscle tissue; outline: as §2
[27] = biological target: CYP2D6 (Homo sapiens, UniProt P10635); assay: Inhibition of human CYP2D6 using fluorogenic substrate incubated for 60 mins in presence of NADPH by fluorescence assay relative to control; type: ADME; conditions: probe fluorogenic substrate
Chain of CYP2D6 (P10635 whole entry): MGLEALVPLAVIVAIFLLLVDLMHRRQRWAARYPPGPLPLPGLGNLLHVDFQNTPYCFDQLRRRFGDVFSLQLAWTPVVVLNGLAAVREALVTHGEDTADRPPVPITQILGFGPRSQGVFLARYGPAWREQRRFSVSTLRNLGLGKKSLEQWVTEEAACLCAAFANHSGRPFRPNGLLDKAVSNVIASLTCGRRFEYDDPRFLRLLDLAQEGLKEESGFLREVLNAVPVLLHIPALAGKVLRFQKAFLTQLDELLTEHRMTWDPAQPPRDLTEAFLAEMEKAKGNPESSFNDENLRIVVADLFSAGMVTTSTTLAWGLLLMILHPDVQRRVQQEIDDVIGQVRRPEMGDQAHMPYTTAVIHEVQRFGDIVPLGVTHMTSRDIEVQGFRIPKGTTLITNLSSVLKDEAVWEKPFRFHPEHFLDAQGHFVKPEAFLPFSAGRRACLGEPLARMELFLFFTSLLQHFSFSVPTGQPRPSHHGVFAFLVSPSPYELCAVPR
Outline: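 Baculosomes each expressing a single cDNA-derived human P450 isozyme were incubated with compound at 10 µM, a fluorogenic substrate and NADPH. Incubation was at 37 °C for at least 60 min before fluorescence was read, n = 3.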

AUC(0-inf) [1]: 107 ng·h/mL | half-life at 1 µM [2]: 6 min | Cmax [3]: 4880 ng/mL | half-life [4]: 60 min | AUC(0-inf) [5]: 475 ng·h/mL | AUC [6]: 463 ng·h/mL | Tmax [7]: 1.8 min | AUC(0-inf) [8]: 1270 ng·h/mL | AUC [9]: 1260 ng·h/mL | half-life [10]: 66 min | Vd [11]: 3.06 L/kg | AUC(0-t) [12]: 320 ng·h/mL | AUC(0-inf) [13]: 1280 ng·h/mL | AUC [14]: 1220 ng·h/mL | AUC(0-t) [15]: 1220 ng·h/mL | half-life [16]: 34.2 min | IC50 [17]: 27 µM | fraction unbound at 1 µM [18]: 0.0052 | half-life [19]: 45.6 min | AUC(0-t) [20]: 520 ng·h/mL | Tmax [21]: 1.8 min | CL [22]: 68.37 mL/min/kg | Cmax [23]: 1430 ng/mL | AUC(0-t) [24]: 763 ng·h/mL | solubility thermodynamic at 24 h [25]: 4 µg/mL (≈ 10.5 µM) | Vd [26]: 7.13 L/kg | inhibition at 1 h [27]: -2.7%
SMILES: O=C(CCCc1cccs1)N1CCN(c2ccc(C(F)(F)F)cc2)CC1
